According to article PMC7442746 (ACS chemical biology, 2020):

What was measured:
[1] = target: T1, recombinant human HDAC10 (TwinStrep-HDAC10 fusion protein) (Homo sapiens, UniProt Q969S8); assay: Differential scanning fluorimetry; type: binding; conditions: protein 3 μM, inhibitor 6 μM; for melting temperature (Tm) of TwinStrep-HDAC10 with inhibitor: Tm 65.90 °C with 0.6% DMSO, n = 2
T1 sequence (Q969S8 1-669): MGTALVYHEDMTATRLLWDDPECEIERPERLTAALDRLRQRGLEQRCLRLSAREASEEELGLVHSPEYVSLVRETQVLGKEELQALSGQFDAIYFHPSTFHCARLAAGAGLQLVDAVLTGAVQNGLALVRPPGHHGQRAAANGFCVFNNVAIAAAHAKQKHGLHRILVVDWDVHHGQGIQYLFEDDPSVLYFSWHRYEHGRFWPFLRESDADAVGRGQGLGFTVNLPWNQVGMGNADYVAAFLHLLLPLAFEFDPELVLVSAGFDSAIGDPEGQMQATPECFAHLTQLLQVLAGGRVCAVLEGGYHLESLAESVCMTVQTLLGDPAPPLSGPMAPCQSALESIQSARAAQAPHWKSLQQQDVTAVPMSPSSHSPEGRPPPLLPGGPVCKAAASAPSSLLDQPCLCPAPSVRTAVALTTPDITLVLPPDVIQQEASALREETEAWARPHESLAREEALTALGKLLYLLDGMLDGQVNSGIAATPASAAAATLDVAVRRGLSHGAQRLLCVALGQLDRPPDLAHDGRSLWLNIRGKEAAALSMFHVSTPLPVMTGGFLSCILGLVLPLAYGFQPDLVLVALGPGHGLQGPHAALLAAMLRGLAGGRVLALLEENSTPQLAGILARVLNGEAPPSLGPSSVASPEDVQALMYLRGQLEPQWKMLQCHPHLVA
How it was run: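 Nano-DSF on recombinant human HDAC10 with an N-terminal TwinStrep tag. Protein at 3 μM and test compound at 6 μM (protein:inhibitor 1:2). Controls were protein alone and protein with DMSO, each run once. Compound runs were done twice and Tm reported as the mean of the two. Thermal shift was taken as the Tm change from the DMSO control.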

[2] = tested on: human HDAC10; conditions: oxa analogue weaker than Tubastatin A; cited from earlier work
[3] = tested on: HDAC10 over HDAC6; conditions: cited from earlier work

Row | melting temperature (Tm) of TwinStrep-HDAC10 with inhibitor [1] [°C] | thermal shift ([1]; relative to DMSO control) [°C] | Compound | difference in HDAC10 binding affinity between Tubastatin A and its oxa analogue [2] [fold] | selectivity for inhibition of HDAC10 compared to HDAC6 [3] [fold]
1 | 67.27 ± 0.01 | 1.37 | O=C(NO)c1ccc(Cn2c3c(c4ccccc42)COCC3)cc1 [oxa-Tubastatin A] | 52 | –
2 | 72.94 ± 0.08 | – | CN1CCc2c(c3ccccc3n2Cc2ccc(C(=O)NO)cc2)C1 [Tubastatin A, reference compound] | – | ~8
